In the library only some 2.3% were active in any assay of this set; here they are far more common.
TRPC4 PAM: TRPC4 (mouse) allosteric potentiation; HEK293 TRPC4beta/mu-opioid, DAMGO EC20, Fluo-4 Ca2+ flux; hits give high values; 310,000 compounds, 0.42% hits; B-score at 10 µM;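 active = B-score of calcium response area above 5 SD of library B-scores, with initial fluorescence ratio within 5 SD of library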;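 note: B-score of integrated fluorescence ratio over time as area under calcium response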
TRPC6 inh: mouse TRPC6 channel inhibition; 310,000 compounds, 1.1% hits; HEK293-TRPC6, membrane potential dye, ACh-evoked depolarization; hits give low values; Q61143; B-score at 10 µM;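 active = B-score under library mean minus 3 SD, initial fluorescence not abnormally high, positive integrated signal ratio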;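 note: B-score derived from integrated fluorescence ratio over the kinetic read; more negative B-score means stronger inhibition of depolarization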
TRPC4 inh: TRPC4 (mouse) channel inhibition; B-score at 10 µM; 300,000 compounds, 0.39% hits; HEK293 TRPC4beta/mu-opioid, DAMGO-evoked Fluo4 calcium flux; hits give low values; Q9QUQ5;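 active = B-score over 3 SD under the library average, no early fluorescence shift, positive overall ratio signal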
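Assay system: HEK293 cells with stable TRPC4beta plus mu-opioid receptor expression. Dosing: single dose. Measured by: Fluo4 Ca2+ flux fluorescence. Also added: DAMGO in two steps, submaximal then maximal. Read-out: B score from integrated Fluo4 fluorescence ratio.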
TRPC6 act: mouse TRPC6 channel activation; Q61143; HEK293-TRPC6 membrane potential dye fluorescence; hits give high values; B-score at 10 µM; 310,000 compounds, 0.13% hits; AID 2550;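 active = B-score of the integrated fluorescence ratio above library mean plus 3 SD, and starting fluorescence ratio within library mean plus 5 SD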;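 note: higher score means more depolarization so channel activation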
TRPC4 agonist: activators of mouse TRPC4 channel; HEK293 TRPC4beta/mu-opioid, Fluo4 calcium fluorescence; hits give high values; 310,000 compounds, 0.49% hits; B-score at 10 µM;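 active = B-score above 5 SD of library B-scores, and initial fluorescence ratio not above library mean plus 5 SD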;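 note: positive B-score marks a calcium rise read as TRPC4 activation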
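Incubation: 45 min room-temperature Fluo4 loading, 110 s read / System: HEK293 cells stably co-expressing mouse TRPC4beta and mu-opioid receptor / Signal: Fluo4 fluorescence, kinetic / Control set: buffer (low) and maximal DAMGO (high) / Measure: integrated baseline-normalised fluorescence ratio, converted to per-well B score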
Numbers without * were called inactive; i = inactive; ! = not confirmed by another sample.

SMILES	TRPC4 PAM	TRPC6 inh	TRPC4 inh	TRPC6 act	TRPC4 agonist
O=C(O)C(Cc1c[nH]c2ccccc12)N1CCS(=O)(=O)CC1 (stereo not given)	i	i	i	i	i
CCC1=NN(C(=O)c2ccc(Cl)cc2)C(O)(c2ccc(C)cc2)C1 (stereo not given)	i	i	i	i	i
O=[N+]([O-])c1ccc(N2CCCC2)nc1N1CCCC1	i	i	i	i	144*
Cc1ccc(NS(=O)(=O)c2ccc(OCC(N)=O)cc2)cc1	i	i	i	i	i
Cc1cccn2c(=O)c(/C=C(\C#N)C(N)=O)c(N3CCN(c4ccccc4)CC3)nc12	12*	i	i	i	i
CC1CCCN(C(=O)CCS(=O)(=O)c2ccc3c(c2)NC(=O)C(C)S3)C1 (stereo not given)	i	i	i	i	i
CC(=O)Oc1ccc(/C=C(\NC(=O)c2ccco2)C(=O)NCc2ccccc2)cc1	i	i	-7*	i	i
COc1cccc(CN2CCN(C3CCN(c4ccccc4F)CC3)CC2CCO)c1 (stereo not given)	i	i	-5*	i	i
O=C(NCC1CCCN1S(=O)(=O)c1ccccc1)c1cccc(Cl)c1 (stereo not given)	i	i	i	i	i
O=C(Nc1ccccc1N1CCCC1)c1cc2ccccc2o1	i	i	i	i	i
CC(=O)Oc1c(C)c(OC(C)=O)c2c(c1C(C)=O)OC1CC(=O)C(C(C)=O)=C(O)C21C (stereo not given)	i	i	i	i	i
CNCC[C@H](Oc1cccc2ccccc12)c1cccs1	i	-5.67*!	i	i	i
Cc1ccc(Cn2c(CN(C)Cc3ccccc3)nc3c2c(=O)n(C)c(=O)n3C)cc1	10*	i	i	i	i
Cc1ccc(S(=O)(=O)NC(=O)COc2ccc(Cl)cc2Cl)cc1	i	i	i	i	i
CCOC(=O)c1c(-c2ccccc2)csc1NC(=O)/C(C#N)=C/c1ccc(OC)c(OC)c1	i	i	i	i	i
C=CCc1cc(Cl)ccc1OC(=O)Nc1cccc(Cl)c1	i	i	i	i	i
CCn1cc(Cl)c(C(=O)Nc2c(C)nn(Cc3c(F)c(F)c(F)c(F)c3F)c2C)n1	i	i	i	i	i
CC(C)(C)NCC(O)CON=C1c2ccccc2-c2ccccc21 (stereo not given)	10*	i	i	i	i
CCOC(=O)C1(CC2CCCCO2)CCN(Cc2nccn2-c2cccc(C)c2)CC1 (stereo not given)	i	i	i	i	i
COc1ccc(CNC(=O)CCS(=O)(=O)c2cc3c(cc2Cl)NC(=O)CO3)cc1	i	i	i	i	i
Cc1ccc(C)c2[nH]c(=O)c(CN(CC3CCCO3)C(=S)NCc3ccco3)cc12 (stereo not given)	i	i	-6*	i	i
CN(C)c1ccc(C(CNC(=O)c2cccs2)N(C)C)cc1 (stereo not given)	i	i	i	i	i
COc1ccc(C(CNC(=O)c2oc3ccc(OC)cc3c2C)N2CCCC2)cc1 (stereo not given)	i	i	i	i	72*
C1CCN(c2nc(N3CCCCC3)nc(N3CCNCC3)n2)CC1	22*	i	i	i	i
Cc1cc(NC(=O)c2cc(-c3cccs3)nc3ccccc23)no1	i	i	-6*	i	i
SMILES	TRPC4 PAM	TRPC6 inh	TRPC4 inh	TRPC6 act	TRPC4 agonist
CNC(=S)NNC(=O)c1cccn(Cc2cccc(C(F)(F)F)c2)c1=O	25*	i	i	i	i
CSc1nc(N)n2nc(-c3ccccc3)cc2n1	i	i	i	i	i
Cc1ccc(NS(=O)(=O)c2cc([N+](=O)[O-])ccc2NNC(=S)Nc2cc(C)ccc2C)c(C)c1	16*	i	i	i	i
Nc1nc(N2CCN(C(=O)c3ccco3)CC2)nc2ccc(Br)cc12	i	i	i	i	i
CCCCNC(=O)NC1(C(F)(F)F)Oc2ccccc2O1	i	i	i	i	i
COc1cc(/C=C(\C#N)c2nc3c(s2)CCCC3)ccc1O	i	i	i	93.2*	91*
Cc1nn(-c2cccc(Cl)c2)c2nc(-c3ccco3)cc(C(=O)O)c12	i	i	i	i	i
Cc1cc(C)c(S(=O)(=O)N2CCN(c3ccccc3)CC2)c(C)c1	i	i	i	i	i
C=CCNC(=S)N/N=C/c1ccc(C(C)(C)C)cc1	i	i	-6*	i	i
CCC1(C)Cc2ccccc2-c2nc(NCCCO)[nH]c(=O)c21 (stereo not given)	i	i	i	i	i
COc1ccc(C(=O)NCc2nnc(SCC(=O)NC3CCCCC3)o2)cc1	i	i	i	i	i
N#CCC(=O)Nc1ccc(C(=O)OCC(=O)N=c2sccn2Cc2ccccc2Cl)cc1	i	i	i	i	i
Cc1cccc(NC(=S)NC2CC3CCCC(C2)N3Cc2ccccc2)c1C (stereo not given)	i	i	i	i	65*
COc1ccc(C(=O)CCC(=O)Nc2cccc(Cl)c2)cc1	18*	i	i	i	i
CN1CCN(C(=O)N2c3ccccc3C=Cc3ccccc32)CC1	13*	i	i	i	i
CC1(C)CC(NC2C3CC4CC(C3)CC2C4)CC(C)(C)N1 (stereo not given)	12*	i	i	i	i
COc1ccc(-c2nc(CS(=O)CC(=O)NCCCN3CC(C)CC(C)C3)c(C)o2)cc1OC (stereo not given)	i	i	i	i	104*
CC(=O)N1CCN(c2ccnc3cc(Cl)ccc23)CC1	i	i	i	i	i
O=Cc1[nH]c2ccccc2c1N(C(=O)CCl)c1ccc([N+](=O)[O-])cc1	i	i	i	i	45*
N=c1n(Cc2ccc(Cl)cc2)c2ccccc2n1CC(O)COc1ccccc1 (stereo not given)	i	i	i	i	86*
O=C1/C(=C/c2cccs2)SC(=S)N1c1cccc(O)c1	i	i	i	i	i
CCCc1cc(NCCCCO)n2c(nc3ccccc32)c1C#N	i	i	i	i	i
CC(C)Cc1ccc(CN2CCCC(NC(=O)CCn3cnnn3)C2)cc1 (stereo not given)	i	i	i	i	104*
CCN(Cc1ccccc1)c1ccc(/C=N/NC(=S)NC(C)C)cc1	i	i	i	i	i
Cc1ccccc1C(=O)NC1CC(C)(C)NC(C)(C)C1	i	i	i	i	i

Screening data (PubChem BioAssay)
